In ChEMBL document CHEMBL4390650, “Design, synthesis and biological evaluation of 2-(phenoxymethyl)-5-phenyl-1,3,4-oxadiazole derivatives as anti-breast cancer agents” (Eur J Med Chem, 2019):
Active and inactive are the calls of the source. The calls are words filed in the database; no cut-off is given here.

Legend:
MCF7 = experiment: Cytotoxicity against human MCF7 cells assessed as reduction in cell viability incubated for 48 hrs by MTT assay; format: functional, cell-based; settings: for IC50: MCF7, 48 h
In short: (§1)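 Cells came from NCCS Pune and were grown in DMEM with 10% FBS at 37°C, 5% CO2, then trypsinized at 70-80% confluence. About 5,000 cells/well were seeded and allowed 24 h to recover. Compounds in DMSO, up to 100 μM, were added for 48 h against DMSO-only controls. The medium was then changed and MTT (5 mg/ml stock) added for 4 h. Formazan was dissolved in DMSO and read at 560 nm. Values are mean ± SD of three independent experiments in triplicate.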

MDA-MB-453 [1] = experiment: Cytotoxicity against human MDA-MB-453 cells assessed as reduction in cell viability incubated for 48 hrs by MTT assay; format: functional, cell-based; settings: for IC50: MDA-MB-453, 48 h; in short: as §1
MCF-10A = experiment: Cytotoxicity against human MCF10A cells assessed as reduction in cell viability incubated for 48 hrs by MTT assay; format: cell-based; in short: as §1
MDA-MB-453 [2] = experiment: Induction of morphological changes in human MDA-MB-453 cell assessed as induction of cell membrane blebbing at 10 uM incubated for 48 hrs by acridine orange and ethidium bromide staining based inverted fluorescent microscopy; format: functional
In short: (§2)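 MDA-MB-453 cells were seeded at 5×10⁵/well and incubated overnight at 37°C, 5% CO2, then treated for 48 h. They were stained 5 min with a 1:1 acridine orange/ethidium bromide mix (each dye 100 μg/ml) and imaged immediately under an inverted fluorescence microscope. Scoring: live cells green, late apoptotic orange, necrotic red.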

[3] = target: DNA (cytosine-5)-methyltransferase 3B (Homo sapiens) (UniProt Q9UBC3); experiment: Inhibition of DNMT3B (unknown origin) at 100 uM using cytosine-rich DNA substrate by ELISA relative to untreated control
In short: (§3)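 DNMT activity was measured with a commercial DNA methyltransferase activity/inhibition screening kit, following the manufacturer's instructions.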

MDA-MB-453 [4] = experiment: Induction of apoptosis in human MDA-MB-453 cells at 10 uM incubated for 48 hrs by acridine orange and ethidium bromide staining based inverted fluorescent microscopy; format: functional, cell-based; in short: as §2
MDA-MB-453 [5] = experiment: Induction of apoptosis in human MDA-MB-453 cells assessed as increase in p53 protein expression incubated for 48 hrs by Western blot analysis; format: functional, cell-based
In short: (§4)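 Western blot of treated MDA-MB-453 cells, with GAPDH as loading control.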

[6] = target: DNA (cytosine-5)-methyltransferase 1 (Homo sapiens) (UniProt P26358); experiment: Inhibition of DNMT1 (unknown origin) at 100 uM using cytosine-rich DNA substrate by ELISA relative to untreated control; in short: as §3
MDA-MB-453 [7] = experiment: Induction of apoptosis in human MDA-MB-453 cells assessed as increase in SMAD7 protein expression at 10 uM incubated for 48 hrs by Western blot analysis; format: functional, cell-based; in short: as §4
MDA-MB-453 [8] = experiment: Induction of morphological changes in human MDA-MB-453 cell assessed as induction of protrusion elongation at 10 uM incubated for 48 hrs by acridine orange and ethidium bromide staining based inverted fluorescent microscopy; format: functional; in short: as §2
MDA-MB-453 [9] = experiment: Induction of necrosis in human MDA-MB-453 cells at 10 uM incubated for 48 hrs by acridine orange and ethidium bromide staining based inverted fluorescent microscopy; format: functional, cell-based; in short: as §2
MDA-MB-453 [10] = experiment: Induction of morphological changes in human MDA-MB-453 cell assessed as induction of chromatin condensation at 10 uM incubated for 48 hrs by acridine orange and ethidium bromide staining based inverted fluorescent microscopy; format: functional; in short: as §2

DNA (cytosine-5)-methyltransferase 1 (Homo sapiens), sequence (P26358 whole entry): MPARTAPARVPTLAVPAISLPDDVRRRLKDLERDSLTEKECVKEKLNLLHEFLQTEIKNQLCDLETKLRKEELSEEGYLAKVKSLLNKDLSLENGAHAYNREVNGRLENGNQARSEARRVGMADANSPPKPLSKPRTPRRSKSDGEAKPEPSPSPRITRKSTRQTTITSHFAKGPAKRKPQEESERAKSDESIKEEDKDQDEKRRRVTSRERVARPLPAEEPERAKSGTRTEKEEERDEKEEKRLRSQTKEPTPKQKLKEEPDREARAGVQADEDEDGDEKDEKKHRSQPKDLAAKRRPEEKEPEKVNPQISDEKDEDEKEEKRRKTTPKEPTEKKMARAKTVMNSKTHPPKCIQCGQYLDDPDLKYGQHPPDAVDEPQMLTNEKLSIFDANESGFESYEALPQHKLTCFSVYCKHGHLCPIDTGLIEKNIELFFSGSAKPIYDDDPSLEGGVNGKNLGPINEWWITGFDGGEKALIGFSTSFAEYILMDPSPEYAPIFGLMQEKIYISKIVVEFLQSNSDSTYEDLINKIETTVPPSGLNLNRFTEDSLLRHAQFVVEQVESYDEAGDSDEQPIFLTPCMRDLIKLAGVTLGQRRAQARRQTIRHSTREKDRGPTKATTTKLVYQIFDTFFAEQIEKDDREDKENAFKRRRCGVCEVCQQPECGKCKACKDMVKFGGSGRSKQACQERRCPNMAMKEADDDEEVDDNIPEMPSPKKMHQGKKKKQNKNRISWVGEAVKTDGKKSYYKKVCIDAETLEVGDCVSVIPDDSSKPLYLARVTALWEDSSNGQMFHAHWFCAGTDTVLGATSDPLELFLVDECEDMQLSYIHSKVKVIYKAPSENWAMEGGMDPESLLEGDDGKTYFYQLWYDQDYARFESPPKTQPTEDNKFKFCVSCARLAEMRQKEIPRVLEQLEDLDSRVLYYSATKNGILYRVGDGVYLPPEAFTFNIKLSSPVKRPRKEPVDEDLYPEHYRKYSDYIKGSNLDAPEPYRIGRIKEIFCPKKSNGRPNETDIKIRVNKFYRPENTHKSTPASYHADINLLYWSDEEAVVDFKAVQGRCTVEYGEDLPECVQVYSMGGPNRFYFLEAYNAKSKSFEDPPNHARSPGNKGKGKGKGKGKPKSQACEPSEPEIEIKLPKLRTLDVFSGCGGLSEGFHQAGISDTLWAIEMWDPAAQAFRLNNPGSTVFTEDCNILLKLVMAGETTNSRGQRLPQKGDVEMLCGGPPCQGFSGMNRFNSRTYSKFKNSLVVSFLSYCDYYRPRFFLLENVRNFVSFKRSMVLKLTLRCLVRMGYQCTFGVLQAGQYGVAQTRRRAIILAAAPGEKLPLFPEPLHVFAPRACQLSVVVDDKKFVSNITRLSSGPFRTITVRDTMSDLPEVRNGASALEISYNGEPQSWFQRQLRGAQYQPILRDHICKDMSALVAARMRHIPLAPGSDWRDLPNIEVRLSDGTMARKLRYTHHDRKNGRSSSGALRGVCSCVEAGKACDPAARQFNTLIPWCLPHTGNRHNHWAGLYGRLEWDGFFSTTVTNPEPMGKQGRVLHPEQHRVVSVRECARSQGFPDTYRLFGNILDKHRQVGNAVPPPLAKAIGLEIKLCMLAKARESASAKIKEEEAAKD

| Structure (SMILES) | IC50 (MCF7) | IC50 (MDA-MB-453 [1]) | IC50 (MCF-10A) | other results |
| --- | --- | --- | --- | --- |
| N#Cc1ccc(OCc2nnc(-c3ccc(Cl)cc3)o2)cc1F | 48.3 µM | > 50 µM | > 100 µM |  |
| COc1ccc(-c2nnc(COc3ccc(-c4nnco4)cc3)o2)cc1 | 31.2 µM | 36.2 µM | > 100 µM |  |
| Fc1ccc(-c2nnc(COc3ccc(-c4nnco4)cc3)o2)cc1 | 35.6 µM | 38.2 µM | > 100 µM |  |
| COc1ccc(-c2nnc(COc3ccc(C#N)c(F)c3)o2)cc1 | 42.1 µM | 45.5 µM | > 100 µM |  |
| COc1ccc(-c2nnc(COc3ccc(C#N)cc3OC)o2)cc1 | 11.1 µM | 13 µM | > 100 µM |  |
| Cc1ccc(-c2nnc(COc3ccc(C#N)c(F)c3)o2)cc1 | > 50 µM | > 50 µM | > 100 µM |  |
| COc1cc(C#N)ccc1OCc1nnc(-c2ccc(F)cc2)o1 | 10.2 µM | 10.5 µM | > 100 µM | Activity (MDA-MB-453 [2]): Active; inhibition [3]: 33%; Activity (MCF7): Dose-dependent effect; Activity (MDA-MB-453 [4]): Active; Activity (MDA-MB-453 [5]): Dose-dependent effect; inhibition [6]: 10%; Activity (MDA-MB-453 [7]): Active; Activity (MDA-MB-453 [1]): Dose-dependent effect; Activity (MDA-MB-453 [8]): Active; Activity (MDA-MB-453 [9]): Active; Activity (MDA-MB-453 [10]): Active |
| Cc1ccc(NC(=O)c2ccc(CN3CCN(C)CC3)cc2)cc1Nc1nccc(-c2cccnc2)n1 [IMATINIB] |  | 12.8 µM | > 100 µM |  |
| N#Cc1ccc(OCc2nnc(-c3ccc(F)cc3)o2)cc1F | 20.4 µM | 25.1 µM | 84.2 µM |  |
| COc1cc(C#N)ccc1OCc1nnc(-c2ccc(Cl)cc2)o1 | 21.5 µM | 33.9 µM | 89.5 µM |  |
| Clc1ccc(-c2nnc(COc3ccc(-c4nnco4)cc3)o2)cc1 | 45.2 µM | > 50 µM | > 100 µM |  |
| N#Cc1ccc(OCc2nnc(-c3ccccc3)o2)cc1F | > 50 µM | > 50 µM | > 100 µM |  |
| COc1cc(C#N)ccc1OCc1nnc(-c2ccccc2)o1 | 32.2 µM | 40.1 µM | > 100 µM |  |
| c1ccc(-c2nnc(COc3ccc(-c4nnco4)cc3)o2)cc1 | > 50 µM | > 50 µM | > 100 µM |  |
| COc1cc(C#N)ccc1OCc1nnc(-c2ccc(C)cc2)o1 | 27.1 µM | 38.4 µM | > 100 µM |  |
| Cc1ccc(-c2nnc(COc3ccc(-c4nnco4)cc3)o2)cc1 | > 50 µM | > 50 µM | > 100 µM |  |
